The term pKi denotes the Ki on a negative log10 scale, so that one unit is a factor of ten. By pIC50 is commonly meant the negative decadic logarithm of the IC50, by convention in mol/L. The inhibition in vivo is how much of the control response was suppressed.

The target of test [1] is T1, Transient receptor potential cation channel subfamily V member 1 (Homo sapiens, UniProt Q8NER1). In words: Antagonist activity at human TRPV1 expressed in CHOK1 cells assessed as inhibition of capsaicin-induced activity by FLIPR assay. It is filed as cell-based, CHO-K1.
Test [2] has as its target T1, Transient receptor potential cation channel subfamily V member 1. In words: Antagonist activity at human TRPV1 expressed in CHOK1 cells assessed as inhibition of pH 6 to 6.3-induced activity by FLIPR assay. It is filed as cell-based, CHO-K1.
The target is the same in test [3]. In words: Antagonist activity at human TRPV1 expressed in CHOK1 cells assessed as inhibition of N-arachidonoyldopamine-induced activity after 5 mins by FLIPR assay. It is filed as cell-based, CHO-K1.
The target is the same in test [4]. In words: Antagonist activity at human TRPV1 expressed in CHOK1 cells assessed as inhibition of heat 45 degC-induced activity after 5 mins by FLIPR assay. It is filed as cell-based, CHO-K1.
In test [5] the test system is Mus musculus. Briefly: Analgesic activity in NMRI mouse assessed as inhibition of formalin-induced nociceptive response at 0.1 mg/kg, po mesaured for 21 to 24 mins relative to control. It is filed as functional. In a few lines: (§1)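 Oral dosing in mice, randomized dose and vehicle groups, 10 animals per group, vehicle control each study. 20 μl 1% formalin in 0.9% NaCl injected subcutaneously into dorsal right hind paw. Time spent licking and biting the injected paw counted 21–24 min post-formalin. Reported as % inhibition (mean ± SEM) versus vehicle; Kruskal–Wallis test.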

Test [6] deals with Mus musculus. Briefly: Analgesic activity in NMRI mouse assessed as inhibition of formalin-induced nociceptive response at 0.3 mg/kg, po mesaured for 21 to 24 mins relative to control. It is filed as functional. In a few lines: as §1

pIC50, pKi: −log10 of the molar value. A value given as a limit tells only on which side of the number the result lay.

T1 sequence (Q8NER1 whole entry): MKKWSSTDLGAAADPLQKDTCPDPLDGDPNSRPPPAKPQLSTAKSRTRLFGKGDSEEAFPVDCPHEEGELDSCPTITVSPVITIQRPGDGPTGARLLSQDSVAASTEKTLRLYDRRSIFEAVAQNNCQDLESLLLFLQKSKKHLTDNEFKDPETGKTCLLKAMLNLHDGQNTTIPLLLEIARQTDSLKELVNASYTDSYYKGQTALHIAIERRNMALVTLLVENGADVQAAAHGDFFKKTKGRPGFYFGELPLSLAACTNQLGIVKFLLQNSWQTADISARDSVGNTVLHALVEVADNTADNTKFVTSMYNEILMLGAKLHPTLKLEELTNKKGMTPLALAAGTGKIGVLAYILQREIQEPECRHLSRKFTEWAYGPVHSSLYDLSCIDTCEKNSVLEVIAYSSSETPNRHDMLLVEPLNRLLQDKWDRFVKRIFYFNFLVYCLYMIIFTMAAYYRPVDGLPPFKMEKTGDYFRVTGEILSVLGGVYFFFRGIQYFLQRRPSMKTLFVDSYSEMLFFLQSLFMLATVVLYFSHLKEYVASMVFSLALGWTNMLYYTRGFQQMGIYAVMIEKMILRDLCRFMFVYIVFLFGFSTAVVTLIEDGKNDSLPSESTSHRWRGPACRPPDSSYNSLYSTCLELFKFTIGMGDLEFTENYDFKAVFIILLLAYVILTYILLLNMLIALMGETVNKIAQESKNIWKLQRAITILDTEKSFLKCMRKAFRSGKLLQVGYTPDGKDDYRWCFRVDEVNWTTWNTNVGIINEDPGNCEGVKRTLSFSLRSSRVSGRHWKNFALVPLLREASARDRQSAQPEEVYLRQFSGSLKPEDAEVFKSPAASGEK

Take `CC(C(=O)NCc1ccc(C(C)(C)C)cc1)c1ccc(NS(C)(=O)=O)c(F)c1` (stereo not given): the pKi in test [1] is 7.35. Besides, the negative-log IC50 (pIC50) in test [2] was 5.70.

As to `CC1CCN(c2nc(C(F)(F)F)ccc2CNC(=O)C(C)c2ccc(NS(C)(=O)=O)c(F)c2)CC1` (stereo not given), the pKi in test [3] is 9.64. Also, the pIC50 in test [4] was 8.35.

Consider `CC(C(=O)NCc1ccc(C(F)(F)F)nc1OCCC1CCCCN1C(=O)OC(C)(C)C)c1ccc(NS(C)(=O)=O)c(F)c1` (stereo not given), for which, in test [1], the negative-log Ki (pKi) is 9.52. For the same compound, the negative-log IC50 (pIC50) in test [2] is 7.78.

Turning to `CC(C(=O)NCc1ccc(C(F)(F)F)nc1OCc1ccccc1)c1ccc(NS(C)(=O)=O)c(F)c1` (stereo not given), in the test on Mus musculus [5], the inhibition in vivo at 0.1 mg/kg was found to be 41.8%. For the same compound, the negative logarithm of the Ki (pKi) in test [3] was 12.00. Besides, in the test on Mus musculus [6], the inhibition in vivo at 0.3 mg/kg came out at 54.1%. Moreover, in test [4], the pIC50 was 7.28.

Regarding `CC(C(=O)NCc1ccc(C(F)(F)F)nc1OCCc1ccccc1)c1ccc(NS(C)(=O)=O)c(F)c1` (stereo not given), the negative logarithm of the Ki (pKi) in test [1] was 9.30. For the same compound, the pIC50 in test [2] is 7.56.

Regarding `COc1ccc(COc2nc(C(F)(F)F)ccc2CNC(=O)C(C)c2ccc(NS(C)(=O)=O)c(F)c2)cc1` (stereo not given), the pKi in test [1] is 8.59. Also, the negative logarithm of the IC50 (pIC50) in test [2] is 6.19.

With `CC(C(=O)NCc1ccc(C(F)(F)F)nc1OCc1cccc(F)c1)c1ccc(NS(C)(=O)=O)c(F)c1` (stereo not given), the negative-log Ki (pKi) in test [1] is 9.10. Moreover, the pIC50 in test [2] is 7.16.

`CC(C(=O)NCc1ccc(C(F)(F)F)nc1OCc1cccc(Cl)c1)c1ccc(NS(C)(=O)=O)c(F)c1` (stereo not given): the pKi in test [1] is 8.31. Further, the pIC50 in test [2] is 7.02.

For `CC(C(=O)NCc1ccc(C(F)(F)F)nc1OCc1cc(F)cc(F)c1)c1ccc(NS(C)(=O)=O)c(F)c1` (stereo not given), the negative-log Ki (pKi) in test [1] was 9.00. Also, the pIC50 in test [2] is 7.03.

Regarding `CC(C(=O)NCc1ccc(C(F)(F)F)nc1OCc1cc(Cl)cc(Cl)c1)c1ccc(NS(C)(=O)=O)c(F)c1` (stereo not given), the pKi in test [1] was 8.59. Also, in test [2], the pIC50 is 6.94.

Regarding `CC1CC(C)CC(Oc2nc(C(F)(F)F)ccc2CNC(=O)C(C)c2ccc(NS(C)(=O)=O)c(F)c2)C1` (stereo not given), the negative-log IC50 (pIC50) in test [2] is 6.76.

Take `CC(C(=O)NCc1ccc(C(F)(F)F)nc1OC1CCNCC1)c1ccc(NS(C)(=O)=O)c(F)c1` (stereo not given): the pIC50 in test [2] was less than 5.00.

Take `CC(C(=O)NCc1ccc(C(F)(F)F)nc1OC[C@@H]1C[C@H]1C)c1ccc(NS(C)(=O)=O)c(F)c1` (stereo not given in full): the negative-log Ki (pKi) in test [1] was 9.52. Also, the pIC50 in test [2] was 8.29.

On to `CC(C(=O)NCc1ccc(C(F)(F)F)nc1OCC1CCNCC1)c1ccc(NS(C)(=O)=O)c(F)c1` (stereo not given), for which the pIC50 in test [2] is less than 5.00.

For `COCCOc1nc(C(F)(F)F)ccc1CNC(=O)C(C)c1ccc(NS(C)(=O)=O)c(F)c1` (stereo not given), in test [1], the pKi was 7.31.

Consider `CCOCCOc1nc(C(F)(F)F)ccc1CNC(=O)C(C)c1ccc(NS(C)(=O)=O)c(F)c1` (stereo not given), for which the negative-log Ki (pKi) in test [1] was 7.30.

Consider `CC(C)COc1nc(C(F)(F)F)ccc1CNC(=O)C(C)c1ccc(NS(C)(=O)=O)c(F)c1` (stereo not given), for which, in the test on Mus musculus [5], the inhibition in vivo at 0.1 mg/kg came out at 63.4%. The negative-log Ki (pKi) in test [3] is 9.54. In addition, the inhibition in vivo at 0.3 mg/kg in the test on Mus musculus [6] was determined as 60.8%. Also, in test [4], the negative-log IC50 (pIC50) is 7.17.

Take `CCC(CC)Oc1nc(C(F)(F)F)ccc1CNC(=O)C(C)c1ccc(NS(C)(=O)=O)c(F)c1` (stereo not given): in test [2], the negative-log IC50 (pIC50) was less than 5.00.

Regarding `CCCCC(CCC)Oc1nc(C(F)(F)F)ccc1CNC(=O)C(C)c1ccc(NS(C)(=O)=O)c(F)c1` (stereo not given), the negative logarithm of the Ki (pKi) in test [1] is 9.30.

For the origin of these results see ChEMBL document CHEMBL2384950, “2-(3-Fluoro-4-methylsulfonylaminophenyl)propanamides as potent TRPV1 antagonists: structure activity relationships of the 2-oxy pyridine C-region” (Eur J Med Chem, 2013).
